Usually inhibition stands for the percentage by which the read-out fell short of the control. What is called IC50 is the concentration that inhibits the measured activity by half.

Sequence of ABCB1 (P-glycoprotein) (P08183 whole entry): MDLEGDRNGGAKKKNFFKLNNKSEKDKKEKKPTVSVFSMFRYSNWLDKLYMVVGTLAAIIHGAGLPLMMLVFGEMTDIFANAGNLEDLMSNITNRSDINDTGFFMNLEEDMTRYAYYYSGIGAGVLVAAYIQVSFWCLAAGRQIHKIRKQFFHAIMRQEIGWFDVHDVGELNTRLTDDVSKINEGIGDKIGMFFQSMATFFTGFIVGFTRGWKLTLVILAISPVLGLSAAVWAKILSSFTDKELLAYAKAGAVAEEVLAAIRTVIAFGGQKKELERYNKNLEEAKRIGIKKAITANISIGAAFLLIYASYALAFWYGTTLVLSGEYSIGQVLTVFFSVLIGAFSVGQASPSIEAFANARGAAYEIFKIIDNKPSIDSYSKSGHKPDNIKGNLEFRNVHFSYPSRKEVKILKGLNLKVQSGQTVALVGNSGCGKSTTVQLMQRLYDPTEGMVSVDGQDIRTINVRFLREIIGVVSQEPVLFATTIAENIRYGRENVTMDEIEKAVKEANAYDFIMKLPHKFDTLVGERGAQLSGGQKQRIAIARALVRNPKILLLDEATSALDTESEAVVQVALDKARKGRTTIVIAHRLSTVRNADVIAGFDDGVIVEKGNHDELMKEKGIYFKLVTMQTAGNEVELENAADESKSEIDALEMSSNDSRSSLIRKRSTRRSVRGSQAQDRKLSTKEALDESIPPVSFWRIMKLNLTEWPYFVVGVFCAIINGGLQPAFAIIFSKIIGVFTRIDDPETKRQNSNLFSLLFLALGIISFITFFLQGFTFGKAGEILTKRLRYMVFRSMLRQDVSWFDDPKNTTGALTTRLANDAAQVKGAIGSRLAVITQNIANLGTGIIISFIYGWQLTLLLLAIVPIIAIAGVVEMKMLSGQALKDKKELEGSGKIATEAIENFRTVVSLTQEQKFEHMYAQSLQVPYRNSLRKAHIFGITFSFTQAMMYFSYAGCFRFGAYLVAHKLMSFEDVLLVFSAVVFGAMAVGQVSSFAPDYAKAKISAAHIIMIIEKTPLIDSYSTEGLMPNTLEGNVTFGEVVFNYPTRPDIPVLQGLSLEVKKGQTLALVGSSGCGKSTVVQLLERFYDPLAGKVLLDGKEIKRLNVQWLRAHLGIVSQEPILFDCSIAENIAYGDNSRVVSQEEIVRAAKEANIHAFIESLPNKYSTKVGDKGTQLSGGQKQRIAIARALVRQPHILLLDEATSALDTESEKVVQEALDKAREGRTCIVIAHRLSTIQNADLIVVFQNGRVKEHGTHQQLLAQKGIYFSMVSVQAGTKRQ

System in one data set: not listed separately
Put plainly: Synergistic cytotoxicity against mouse L5178 cells expressing human ABCB1 assessed as combination index at ED50 using 7.5:1 test compound to doxorubicin ratio after 48 hrs by MTT-based checkerboard microplate method.
Details: not given
Format: functional. The method, boiled down:
(§1)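 Checkerboard microplate combinations of compound with doxorubicin at constant molar ratios. 5 × 10^4 cells/well in McCoy's 5A, 48 h at 37°C, 5% CO2. MTT added to 0.5 mg/mL final for 4 h, SDS/HCl overnight, OD read at 540 and 630 nm. Combination indices derived per ratio for 50%, 75% and 90% growth inhibition by median-effect analysis.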
For `CC(C)(O)CC[C@H]1OC(C)(C)O[C@]1(C)[C@H]1CC=C2C3=C/C(=N\OC(C)(C)C)[C@@H]4C[C@H]5OC(C)(C)O[C@H]5C[C@]4(C)[C@H]3CC[C@@]21C`, the CI amounted to 0.27.

System in another data set: not listed separately
As to the kind of experiment: Synergistic cytotoxicity against mouse L5178 cells expressing human ABCB1 assessed as combination index at ED90 using 3.75:1 test compound to doxorubicin ratio after 48 hrs by MTT-based checkerboard microplate method.
Details: not given
Format: functional. The gist of the method:
as §1
As for `CC(C)(O)CC[C@H]1OC(C)(C)O[C@]1(C)[C@H]1CC=C2C3=C/C(=N\OC(C)(C)C)[C@@H]4C[C@H]5OC(C)(C)O[C@H]5C[C@]4(C)[C@H]3CC[C@@]21C`, the CI is 0.24.

A further data set has as its target ABCB1 (P-glycoprotein) (Homo sapiens, UniProt P08183). As to the kind of experiment: Inhibition of human ABCB1 expressed in mouse L5178 cells assessed as increase in rhodamine-123 accumulation at 20 uM after 10 mins by flow cytometric analysis relative to control. The settings on record: mouse L5178 cells expressing human ABCB1, probe rhodamine-123. Format: cell-based. The gist of the method: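 Cells at 2 × 10^6/mL were preincubated 10 min with compound. Rhodamine 123 then added to 5.2 µM final, 20 min at 37 °C. Cells washed twice in PBS, resuspended and read by flow cytometry. Percent inhibition was scaled between MDR-cell accumulation (0%) and parental L5178 accumulation (100%). Controls: 100 nM tariquidar (positive) and 2% DMSO (negative).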
(A flow cytometer gives signals particle by particle.)
Consider `CC(C)(O)CC[C@H]1OC(C)(C)O[C@]1(C)[C@H]1CC=C2C3=C/C(=N\OC(C)(C)C)[C@@H]4C[C@H]5OC(C)(C)O[C@H]5C[C@]4(C)[C@H]3CC[C@@]21C`, for which the inhibition at 10 min, 20 µM is 94%.

System in the next data set: not listed separately
Put plainly: Synergistic cytotoxicity against mouse L5178 cells assessed as combination index at ED75 using 300:1 test compound to doxorubicin ratio after 48 hrs by MTT-based checkerboard microplate method. Type of data set: functional.
Details: not given
The method, boiled down:
as §1
For the molecule `CC(C)(O)CC[C@H]1OC(C)(C)O[C@]1(C)[C@H]1CC=C2C3=C/C(=N\OC(C)(C)C)[C@@H]4C[C@H]5OC(C)(C)O[C@H]5C[C@]4(C)[C@H]3CC[C@@]21C`, the CI is 0.87.

System in a further data set: not listed separately
Put plainly: Synergistic cytotoxicity against mouse L5178 cells assessed as combination index at ED90 using 150:1 test compound to doxorubicin ratio after 48 hrs by MTT-based checkerboard microplate method. Format: functional.
Details: not given
The method, boiled down:
as §1
As for `CC(C)(O)CC[C@H]1OC(C)(C)O[C@]1(C)[C@H]1CC=C2C3=C/C(=N\OC(C)(C)C)[C@@H]4C[C@H]5OC(C)(C)O[C@H]5C[C@]4(C)[C@H]3CC[C@@]21C`, the CI was 0.84.

System in another data set: not listed separately
As to the kind of experiment: Synergistic cytotoxicity against mouse L5178 cells expressing human ABCB1 assessed as combination index at ED75 using 7.5:1 test compound to doxorubicin ratio after 48 hrs by MTT-based checkerboard microplate method. Type of data set: functional.
Details: not given
The gist of the method: as §1
In the case of `CC(C)(O)CC[C@H]1OC(C)(C)O[C@]1(C)[C@H]1CC=C2C3=C/C(=N\OC(C)(C)C)[C@@H]4C[C@H]5OC(C)(C)O[C@H]5C[C@]4(C)[C@H]3CC[C@@]21C`, the CI came out at 0.24.

System in the next data set: not listed separately
Put plainly: Synergistic cytotoxicity against mouse L5178 cells assessed as combination index at ED50 using 600:1 test compound to doxorubicin ratio after 48 hrs by MTT-based checkerboard microplate method. Format: functional.
Details: not given
The method, boiled down:
as §1
With `CC(C)(O)CC[C@H]1OC(C)(C)O[C@]1(C)[C@H]1CC=C2C3=C/C(=N\OC(C)(C)C)[C@@H]4C[C@H]5OC(C)(C)O[C@H]5C[C@]4(C)[C@H]3CC[C@@]21C`, the CI was found to be 0.83.

Another data set deals with MCF7. As to the kind of experiment: Antiproliferative activity against human MCF7 cells after 72 hrs by MTT assay. Format: functional, cell-based. As to conditions: MCF7, 72 h. The gist of the method:
(§2)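 Cells grown in MEM with 10% FCS, 1% non-essential amino acids and 1% penicillin-streptomycin. Seeded at 5000 cells/well, exposed to 0.1–30.0 µM compound for 72 h. MTT (5 mg/ml solution) was then added for 4 h, formazan dissolved in DMSO, and absorbance read at 545 nm. Cisplatin served as positive control. IC50 came from sigmoidal dose–response fits (log inhibitor vs normalized response, variable slope).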
On the technique in general: Tetrazolium dyes change colour on reduction, which living cells bring about.
In turn, `CC(C)(O)CC[C@H]1OC(C)(C)O[C@]1(C)[C@H]1CC=C2C3=C/C(=N\OC(C)(C)C)[C@@H]4C[C@H]5OC(C)(C)O[C@H]5C[C@]4(C)[C@H]3CC[C@@]21C` gave an IC50 of 19.3 µM.

The next data set concerns MDA-MB-231. As to the kind of experiment: Antiproliferative activity against human MDA-MB-231 cells after 72 hrs by MTT assay. Type of data set: functional, cell-based. As to conditions: MDA-MB-231, 72 h. The method, boiled down: as §2
Molecule `CC(C)(O)CC[C@H]1OC(C)(C)O[C@]1(C)[C@H]1CC=C2C3=C/C(=N\OC(C)(C)C)[C@@H]4C[C@H]5OC(C)(C)O[C@H]5C[C@]4(C)[C@H]3CC[C@@]21C` returned an IC50 of 16.9 µM. This lies in the double-digit micromolar range.

System in the next data set: not listed separately
Put plainly: Synergistic cytotoxicity against mouse L5178 cells expressing human ABCB1 assessed as combination index at ED50 using 15:1 test compound to doxorubicin ratio after 48 hrs by MTT-based checkerboard microplate method. Format: functional.
Details: not given
The method, boiled down:
as §1
In the case of `CC(C)(O)CC[C@H]1OC(C)(C)O[C@]1(C)[C@H]1CC=C2C3=C/C(=N\OC(C)(C)C)[C@@H]4C[C@H]5OC(C)(C)O[C@H]5C[C@]4(C)[C@H]3CC[C@@]21C`, the CI is recorded as 0.89.

System in another data set: not listed separately
Put plainly: Synergistic cytotoxicity against mouse L5178 cells expressing human ABCB1 assessed as combination index at ED90 using 60:1 test compound to doxorubicin ratio after 48 hrs by MTT-based checkerboard microplate method. Format: functional.
Details: not given
The method, boiled down:
as §1
Take `CC(C)(O)CC[C@H]1OC(C)(C)O[C@]1(C)[C@H]1CC=C2C3=C/C(=N\OC(C)(C)C)[C@@H]4C[C@H]5OC(C)(C)O[C@H]5C[C@]4(C)[C@H]3CC[C@@]21C`: the CI is recorded as 0.64.

System in the next data set: not listed separately
As to the kind of experiment: Synergistic cytotoxicity against mouse L5178 cells expressing human ABCB1 assessed as combination index at ED50 using 30:1 test compound to doxorubicin ratio after 48 hrs by MTT-based checkerboard microplate method. Format: functional.
Details: not given
The gist of the method:
as §1
Turning to `CC(C)(O)CC[C@H]1OC(C)(C)O[C@]1(C)[C@H]1CC=C2C3=C/C(=N\OC(C)(C)C)[C@@H]4C[C@H]5OC(C)(C)O[C@H]5C[C@]4(C)[C@H]3CC[C@@]21C`, the CI was 0.36.

System in a further data set: not listed separately
As to the kind of experiment: Synergistic cytotoxicity against mouse L5178 cells assessed as combination index at ED90 using 75:1 test compound to doxorubicin ratio after 48 hrs by MTT-based checkerboard microplate method. Type of data set: functional.
Details: not given
The gist of the method:
as §1
For the molecule `CC(C)(O)CC[C@H]1OC(C)(C)O[C@]1(C)[C@H]1CC=C2C3=C/C(=N\OC(C)(C)C)[C@@H]4C[C@H]5OC(C)(C)O[C@H]5C[C@]4(C)[C@H]3CC[C@@]21C`, the CI stood at 0.83.

System in the next data set: not listed separately
Put plainly: Synergistic cytotoxicity against mouse L5178 cells assessed as combination index at ED75 using 600:1 test compound to doxorubicin ratio after 48 hrs by MTT-based checkerboard microplate method. Format: functional.
Details: not given
The gist of the method: as §1
Consider `CC(C)(O)CC[C@H]1OC(C)(C)O[C@]1(C)[C@H]1CC=C2C3=C/C(=N\OC(C)(C)C)[C@@H]4C[C@H]5OC(C)(C)O[C@H]5C[C@]4(C)[C@H]3CC[C@@]21C`, for which the CI came to 0.89.

The record behind these values is ChEMBL document CHEMBL4145462, “Nitrogen-containing ecdysteroid derivatives vs. multi-drug resistance in cancer: Preparation and antitumor activity of oximes, oxime ethers and a lactam” (Eur J Med Chem, 2018).
